CSC inhib: cancer stem cell inhibition | cancer stem cell-like cells viability, luminescence | inhibition, % at 7.5 µM | actives 1.1% (n = 300,000) | AID 2717; in the data active = inhibition above about 75%; tested in HMLE shEcad cells
T cruzi repl: blocks replication of Trypanosoma cruzi; AID 1885; T. cruzi beta-gal in NIH3T3, luminescence, 90 h; actives 1.4% (n = 300,000); inhibition, % (concentration not given with the values);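 active = mean inhibition across valid replicates above about 55%, limit read from the data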;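 also: signal also drops with host cell toxicity which is not excluded here; 0% = plate median of DMSO wells and 100% = zero luminescence signal; higher percent means less beta-gal luminescence so fewer parasites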
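Assay system: NIH/3T3 fibroblasts plus reporter T. cruzi. Amount: NIH/3T3 cells, 5,000 per well. Buffer or medium: DMEM, 2% fetal bovine serum. Doses: compound pinned at 50 nL/well, DMSO. Schedule: ≥90 h infection period, 3 h prior cell attachment. Signal: luminescent β-galactosidase signal after 60 min lysis. Read-out: parasite load inhibition, %.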
aSyn UTR inh: MLPCN primary screen, SNCA 5' untranslated region; alpha-synuclein 5'UTR reporter, inhibitor activity; inhibition, % (tested at 7.5 µM); actives 0.82% (n = 300,000); AID 1813; in the data active = inhibition above about 60%;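 also: H4 neuroglioblastoma cells stably carrying SNCA 5'UTR luciferase fusion; 0% = DMSO wells and 100% = positive control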
SKKanGAS inh: blocks kanamycin growth of S. pyogenes SKKanGAS strain; BacTiter-Glo, 6 h; inhibition, % at 7.5 µM; actives 1.3% (n = 300,000); AID 1662;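 active = mean replicate score, as percent of positive control median, at least 50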;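 also: strain carries kanamycin resistance gene driven by streptokinase promoter and grows in 40 µg/ml kanamycin; loss of luminescence reflects streptokinase promoter inhibition or plain growth inhibition; 0% = median of DMSO wells and 100% = positive control at its reference dose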
Mdm2-MdmX inh: human Mdm2/MdmX binding inhibition; O15151+Q00987; SaOS-2 split-luciferase Mdm2/MdmX complementation, luminescence; inhibition, % at 8 µM; actives 3% (n = 330,000);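 active = inhibition of at least 50% at 8 µM in the primary screen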
Target sequence (O15151 whole entry, looked up): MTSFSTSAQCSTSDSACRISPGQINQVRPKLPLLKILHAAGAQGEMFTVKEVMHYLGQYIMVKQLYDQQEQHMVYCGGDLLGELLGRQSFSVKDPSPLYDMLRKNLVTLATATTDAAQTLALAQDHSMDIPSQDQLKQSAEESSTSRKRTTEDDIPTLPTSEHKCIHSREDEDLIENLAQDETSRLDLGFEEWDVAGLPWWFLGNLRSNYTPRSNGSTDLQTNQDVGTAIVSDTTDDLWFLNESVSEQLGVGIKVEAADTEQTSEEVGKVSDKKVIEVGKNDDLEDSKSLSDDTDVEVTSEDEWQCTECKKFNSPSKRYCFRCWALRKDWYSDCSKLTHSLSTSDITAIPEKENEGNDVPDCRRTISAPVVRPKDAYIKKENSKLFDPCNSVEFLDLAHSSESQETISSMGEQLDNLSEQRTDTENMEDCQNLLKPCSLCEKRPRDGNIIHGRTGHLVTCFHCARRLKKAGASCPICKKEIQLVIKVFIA
Target sequence (Q00987 whole entry, looked up): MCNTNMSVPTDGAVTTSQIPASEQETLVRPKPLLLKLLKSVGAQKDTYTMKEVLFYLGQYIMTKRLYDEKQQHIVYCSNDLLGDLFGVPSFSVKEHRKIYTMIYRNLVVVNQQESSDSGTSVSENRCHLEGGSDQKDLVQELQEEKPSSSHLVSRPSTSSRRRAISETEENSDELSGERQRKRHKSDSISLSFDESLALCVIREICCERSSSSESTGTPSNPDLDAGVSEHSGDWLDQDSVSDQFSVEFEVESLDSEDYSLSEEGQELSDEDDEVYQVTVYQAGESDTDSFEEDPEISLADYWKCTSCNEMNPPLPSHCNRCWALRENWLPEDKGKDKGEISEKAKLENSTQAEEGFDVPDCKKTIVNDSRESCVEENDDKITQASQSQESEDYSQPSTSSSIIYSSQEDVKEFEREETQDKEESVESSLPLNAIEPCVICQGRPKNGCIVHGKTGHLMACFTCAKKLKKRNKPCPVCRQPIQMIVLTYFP
* marks the source's active call; other numbers are inactive results; ? = inconclusive; . = no result given. Only some compounds are listed: those with a hit (about 5.4% of all), similar ones and a draw of the others.

SMILES	CSC inhib	T cruzi repl	aSyn UTR inh	SKKanGAS inh	Mdm2-MdmX inh
Cc1cccc(CN2C(=O)CSc3ccc(C(=O)NC4CC4)cc32)c1	-5	10	9	3	10
CCOc1ccc(/C=C2/Sc3ccc(C(=O)N4CCOCC4)cc3N(C)C2=O)cc1OC	16	-1	4	68*	9
O=C(OCc1csc(-c2ccccc2)n1)c1ccccc1O	-8	1	-149	50*	-60
CC1CCCC(C)N1c1nnc(NC(=O)c2cc(-c3ccc(Br)cc3)on2)s1 (centres undefined)	64	-6	8	51*	-8
CCC(=O)Nc1ccc2nc(C3CC3)n(Cc3ccc(C(C)(C)C)cc3)c(=O)c2c1	11	58*	-150	14	-6
O=[N+]([O-])c1nn(-c2ccccc2)n(O)c1=NCc1ccc2c(c1)OCO2	.	42	-39	2	6
Cc1nc2n(n1)C(O)c1cc([N+](=O)[O-])ccc1S2 (centres undefined)	-3	-39	13	-21	-4
CC(C)(C)n1nc2c(c1NC(=O)Cc1ccc([N+](=O)[O-])cc1)CS(=O)(=O)C2	-2	3	15	2	14
Cn1c(N)c(C(=O)COC(=O)COc2ccccc2Cl)c(=O)n(C)c1=O	.	.	.	.	5
CCc1ccc(N=c2c([N+](=O)[O-])nn(-c3ccc4c(c3)OCCO4)n2O)cc1	.	62*	-55	9	41
CCOC(=O)CSc1nc2c(sc(=S)n2-c2ccccc2OC)c(=O)n1-c1ccccc1OC	1	-11	-1	8	-9
CN1CCc2c(sc(NC(=O)c3ccco3)c2C(N)=O)C1	-10	-5	-8	40	22
COc1ccc(NC(=O)CS(=O)CC(=O)Nc2ccc(-n3cnnn3)c(C)c2)cc1 (centres undefined)	-5	-7	-2	2	11
Cc1ccc(O)c(C(=O)CC(=O)c2cccc(F)c2)c1	8	-8	-85	81*	14
CC(C)Cc1nnc(NC(=O)CCC(=O)N2CCN(c3ccccc3)CC2)s1	-5	-15	-6	103*	24
O=C(COc1cccnc1[N+](=O)[O-])N1N=C(c2ccc(Cl)cc2)CC1c1ccco1 (centres undefined)	-10	56*	4	-1	-22
COc1cc(CN2CCN(Cc3ccc(C(F)(F)F)cc3)CC2)cc(OC)c1OC	10	27	-7	-3	23
CC[C@]12c3[nH]c4cc(CCC(=O)N(C)C)ccc4c3CCN1C(=O)[C@@H](CC(=O)NC/C=C(\C)CCC=C(C)C)C[C@@H]2C(=O)N1CCN(C(=O)C2CC2)CC1	.	.	.	.	47
O=C(Nc1ccc(Cl)cc1)Nc1ccccc1Sc1ncc([N+](=O)[O-])s1	84*	18	-90	31	-22
Cc1ccc2nc(N(CCCN(C)C)C(=O)c3ccc(S(=O)(=O)N4CCOCC4)cc3)sc2c1	0	60*	9	?	24
c1ccc(-c2noc(C3CCC3)n2)nc1	-14	8	-54	-1	-7
COc1cc(N=C2C(=O)N3c4c(cccc42)C(C)=CC3(C)C)cc(OC)c1	.	13	-5	0	-1
CCOc1ccc(-c2cn(-c3cccc(SC)c3)c(=O)[nH]2)cc1	33	-2	-72	8	12
N#CCc1ccc(NC(=O)CSc2nnc(C3CC3)n2C2CC2)cc1	.	.	.	.	-11
CC(C)(C)c1ccc(-c2cc(N)n[nH]2)cc1	-2	14	91*	3	28
SMILES	CSC inhib	T cruzi repl	aSyn UTR inh	SKKanGAS inh	Mdm2-MdmX inh
CCc1ccc(N=C2NC(=O)/C(=C/c3cc(OC)c(O)c(OC)c3)S2)cc1	68	1	15	59*	38
Cc1cc(=O)oc2cc(OCCCC[n+]3ccccc3)ccc12	12	-7	-11	-6	1
COc1ccc(C(=O)NNC(=S)NC(=O)C(C)(C)C)cc1	19	12	?	68*	31
Cc1ccc(S(=O)(=O)N2CCC(C(=O)NC3CC(C)(C)NC(C)(C)C3)CC2)cc1	3	2	-2	12	8
COC(=O)c1sc(N/N=C/c2ccc(C(C)C)cc2)nc1C	26	64*	-37	18	20
O=C(CNC(=O)c1ccc(Cl)cc1Cl)OCc1cn2cc(Br)ccc2n1	-14	.	.	.	7
COc1ccc(/C=C/C(=O)NC(=S)NNC(=O)c2ccco2)cc1OC	9	-7	25	84*	14
CCCCN(CC)S(=O)(=O)c1ccc(C(=O)Nc2nnc(-c3cccs3)o2)cc1	41	63*	47	98*	29
O=C(CCc1ccccc1Cl)NC1CCCN(c2ccc(C(F)(F)F)cn2)C1 (centres undefined)	-20	7	-6	-3	17
COc1cc(C(=O)O[C@H]2CC(C)=CC[C@@]3(C)CC[C@@](O)(C(C)C)[C@H]23)ccc1O	33	1	16	14	19
NC1=NC(=O)/C(=C\c2ccsc2)S1	-2	-14	-26	0	23
CC(=O)OCC1=C(C(=O)O)N2C(=O)C(NC(=O)c3ccc(COc4cccc(Cl)c4Cl)o3)C2SC1 (centres undefined)	64	?	-2	72*	9
c1ccc(Cc2noc(CN3CCN(CCOc4ccccc4)CC3)n2)cc1	8	57*	-4	6	1
COc1ccc(NC(=O)CN(C)C(=O)c2cccc(S(=O)(=O)Nc3ccccc3Cl)c2)cc1	-13	1	13	-10	4
Cc1ccccc1-c1nc(-c2ccccn2)no1	-1	-20	95*	.	-29
CCn1cc(C(=O)OCC(=O)c2cc(C)n(-c3cccc(C(F)(F)F)c3)c2C)c(=O)c2ccc(C)nc21	13	2	7	59*	.
CC(C)c1ccc(OCC(=O)NNC(=S)NC(=O)C2CC2)cc1	-11	24	-12	96*	30
CCN(CC)c1ccc(N=Cc2cc(Br)ccc2O)cc1	-5	61*	-6	16	5
CCOc1ccc(N(CC(=O)Nc2ccc(OC)cc2OC)S(=O)(=O)c2c(C)[nH]c(=O)[nH]c2=O)cc1	5	-5	4	2	-28
CCOC(=O)C1CCN(C2=C(NS(=O)(=O)c3ccc(Cl)cc3)C(=O)c3ccccc3C2=O)CC1	10	-3	-1	52*	8
Cc1ccc(OCCn2c(=S)[nH]c3ccccc32)c(C(C)C)c1	101*	21	10	101*	8
O=C1OC[C@H]2CCCN2C(=O)[C@@H](CC(=O)N(CCO)Cc2ccccc2)C/C=C\C[C@@H]1Cc1ccc(F)cc1	.	.	.	.	27
CCCCc1ccc(NC(=O)CSc2nc(=O)n(CCN(C)C)c3c2CCC3)cc1	-9	37	-18	-4	37
CCCc1c(C)nc(N2CCN(c3ccccc3F)CC2)[nH]c1=O	-3	2	-42	-2	5
Cc1ccc(NC(=O)c2ccc(Cl)c(N3C(=O)C=CC3=O)c2)cc1	79*	.	-25	-1	-2
SMILES	CSC inhib	T cruzi repl	aSyn UTR inh	SKKanGAS inh	Mdm2-MdmX inh
Cc1nn(S(=O)(=O)c2ccc([N+](=O)[O-])cc2)c(C)c1Sc1ccccc1	4	64*	5	5	23
CCN(C(=O)c1nn(-c2ccc(OC)cc2)c(=O)c2c1c1ccccc1n2C)c1ccc(OC)cc1	-9	26	-20	10	-23
Cc1cc(NC(=O)c2ccc3c(c2)OCCO3)ccc1NC(=O)c1cc2ccccc2o1	44	18	-42	53*	29
C[C@H]1[C@H](C)CC[C@]2(C)CC[C@]3(C)C(=CC(=O)C4[C@@]5(C)CC[C@H](O)C(C)(C)C5CC[C@]43C)[C@H]12 (some centres undefined)	98*	.	.	.	-2
CCN1CCN(CCCNC(=O)c2cc3cc4ccc(OC)cc4nc3o2)CC1	0	43	-29	4	-27
CCCc1c(C(=O)N/N=C(/C)c2ccncc2)nnn1-c1nonc1N	-20	-6	7	-6	-1
